Experimental data gathered from unrelated publications.
Protocols differ between the studies behind these lines.

CCn1ccc2nc(-c3ccccn3)nc(N3CCC(c4ccccn4)C3)c21 (stereo not shown) — Papp (PAMPA; 10 µM, 3 h, pH 7.4): 21 ×10⁻⁶ cm/s
c1cncc(-c2cccc(Nc3nccc(NC4CCOCC4)n3)c2)c1 — Papp (PAMPA; 50 nM, 30 min): 1840 ×10⁻⁶ cm/s
Cc1csc2c(=O)n(O)c(=O)[nH]c12 — Papp (PAMPA; 10 µM, 5 h): 0.1 ×10⁻⁶ cm/s
CC(C)(C)Nc1ccnc(Nc2cccc(-c3cccnc3)c2)n1 — Papp (PAMPA; 50 nM, 30 min): 1990 ×10⁻⁶ cm/s
Cc1nc2n(c(=O)c1CCN1CCC(c3noc4cc(F)ccc34)CC1)CCCC2 — Papp (PAMPA-BBB; 50 µM, 16 h, pH 7.4): 15.5 ×10⁻⁶ cm/s
N=c1c2c(-c3ccccc3)c(-c3ccccc3)n(Cc3ccc(S(N)(=O)=O)cc3)c2ncn1C1CCOCC1 — Papp (PAMPA; 50 µM, 30 min): 1 ×10⁻⁶ cm/s
CCCCNc1ccnc(Nc2cccc(-c3cccnc3)c2)n1 — Papp (PAMPA; 50 nM, 30 min): 1720 ×10⁻⁶ cm/s
N=c1c2c(-c3ccccc3)c(-c3ccccc3)n(Cc3ccc(OC(F)(F)F)cc3)c2ncn1[C@H]1CC[C@@H](O)CC1 — Papp (PAMPA; 50 µM, 30 min): 1250 ×10⁻⁶ cm/s
c1cncc(-c2cccc(Nc3nccc(NC4CCNCC4)n3)c2)c1 — Papp (PAMPA; 50 nM, 30 min): 8.2 ×10⁻⁶ cm/s
O=c1[nH]c2sc3c(c2c(=O)n1O)CCNC3 — Papp (PAMPA; 10 µM, 5 h): 0.07 ×10⁻⁶ cm/s
Cc1cccc(/C=C/[C@@H]2[C@H](N3C(=O)OC[C@@H]3c3ccccc3)C(=O)N2[C@H](CC(=O)N2CCC(N3CCCCC3)CC2)C(=O)N[C@H](C)c2ccccc2)c1 — Papp (PAMPA-BBB; 25 µg/mL, 18 h, pH 7.4): > 4 ×10⁻⁶ cm/s
c1ccc(-c2nc(NCc3ccco3)c3ccccc3n2)nc1 — Papp (PAMPA; 10 µM, 3 h, pH 7.4): 22.8 ×10⁻⁶ cm/s
COc1ccc(C(CO)Nc2ncnc3sc(-c4ccccc4)cc23)cc1 (stereo not shown) — Papp (PAMPA): 240 ×10⁻⁶ cm/s
CCN1CC(=O)NC(CC(C)C)C(=O)N(C)C(C)C(=O)NC(CC(C)C)C(=O)N2CCCC2C(=O)N(CC2CCCCC2)CC(=O)NC(CC(C)C)C(=O)N(C)C(C)C(=O)NC(Cc2ccccc2)C(=O)N2CCCC2C1=O (stereo not shown) — Papp (PAMPA): 18 ×10⁻⁶ cm/s
c1ccc(-c2nc(NCCn3ccnc3)c3ccccc3n2)nc1 — Papp (PAMPA; 10 µM, 3 h, pH 7.4): 8.4 ×10⁻⁶ cm/s
O=C(O)c1ccc2c(c1)nc(Nc1cccc(Cl)c1)c1ccncc12 — Papp (PAMPA; 5 h, pH 7.4): 0.728 ×10⁻⁶ cm/s
CCN1CCc2c(sc3[nH]c(=O)n(O)c(=O)c23)C1 — Papp (PAMPA; 10 µM, 5 h): 0.08 ×10⁻⁶ cm/s
COc1ccc(CCn2cnc3c(c(-c4ccccc4)c(-c4ccccc4)n3Cc3ccccc3)c2=N)cc1OC — Papp (PAMPA; 50 µM, 30 min): 1200 ×10⁻⁶ cm/s
c1ccc(-c2cccc(Nc3nccc(NC4CCCCC4)n3)c2)nc1 — Papp (PAMPA; 50 nM, 30 min): 1530 ×10⁻⁶ cm/s
Cn1c(=O)c2c(ncn2C)n(C)c1=O — Papp (PAMPA; 200 µM, 5 h): 6.85 ×10⁻⁶ cm/s
c1cncc(-c2cccc(Nc3nccc(NC4CCC4)n3)c2)c1 — Papp (PAMPA; 50 nM, 30 min): 2050 ×10⁻⁶ cm/s
Cn1nccc1-c1nc(N2CCC(c3ccccn3)C2)c2ccccc2n1 (stereo not shown) — Papp (PAMPA; 10 µM, 3 h, pH 7.4): 49.3 ×10⁻⁶ cm/s
Cc1csc2[nH]c(=O)n(O)c(=O)c12 — Papp (PAMPA; 10 µM, 5 h): 0.2 ×10⁻⁶ cm/s
N=c1c2c(-c3ccccc3)c(-c3ccccc3)n(CCc3ccccc3)c2ncn1CC1CCOCC1 — Papp (PAMPA; 50 µM, 30 min): 1230 ×10⁻⁶ cm/s
O=C(CCCN1CCC(O)(c2ccc(Cl)cc2)CC1)c1ccc(F)cc1 — Papp (PAMPA-BBB; 50 µM, 16 h, pH 7.4): 21.4 ×10⁻⁶ cm/s
CC(C)c1noc(C2CCN(c3ncnc(Nc4ccc(S(C)(=O)=O)cc4F)c3[N+](=O)[O-])CC2)n1 — Papp (PAMPA-BBB; 0.5 µM, 4 h, pH 7.4): 3.02 ×10⁻⁶ cm/s
c1ccc(CN2CCN(c3nc(-c4ccccn4)nc4ccccc34)CC2)cc1 — Papp (PAMPA; 10 µM, 3 h, pH 7.4): 32.8 ×10⁻⁶ cm/s
COC(=O)[C@H](C)Nc1ccnc(Nc2cccc(-c3cccnc3)c2)n1 — Papp (PAMPA; 50 nM, 30 min): 1910 ×10⁻⁶ cm/s
Cc1cc(-c2ccc(Sc3cc(=O)n(O)c(=O)[nH]3)cc2)ccc1F — Papp (PAMPA; 10 µM, 5 h): 1.1 ×10⁻⁶ cm/s
C[C@@H](NC(=O)[C@@H](CC(=O)N1CCC(N2CCCCC2)CC1)N1C(=O)[C@@H](N2C(=O)OC[C@@H]2c2ccccc2)[C@H]1/C=C/c1cccc(I)c1)c1ccccc1 — Papp (PAMPA-BBB; 25 µg/mL, 18 h, pH 7.4): 2 to 4 ×10⁻⁶ cm/s
N=c1c2c(-c3ccccc3)cn(Cc3ccccc3)c2ncn1CCO — Papp (PAMPA; 50 µM, 30 min): 1270 ×10⁻⁶ cm/s
Oc1ccc(-c2nc(N3CCC(c4ccccn4)C3)c3ccccc3n2)cc1 (stereo not shown) — Papp (PAMPA; 10 µM, 3 h, pH 7.4): 32.8 ×10⁻⁶ cm/s
O=c1[nH]c2cc(-c3ccc(F)cc3)sc2c(=O)n1O — Papp (PAMPA; 10 µM, 5 h): 0.6 ×10⁻⁶ cm/s
c1ccc(-c2nc(N3CCc4nc[nH]c4C3)c3ccccc3n2)nc1 — Papp (PAMPA; 10 µM, 3 h, pH 7.4): 11.8 ×10⁻⁶ cm/s
CC[C@H](C)[C@@H]1NC(=O)[C@@H](Cc2ccccc2)OC(=O)CNC(=O)[C@H]([C@@H](C)CC)NC(=O)[C@@H](Cc2ccccc2)OC(=O)CNC1=O — Papp (PAMPA): 47 ×10⁻⁶ cm/s
CC(=O)CC(c1ccccc1)c1c(O)c2ccccc2oc1=O (stereo not shown) — Papp (PAMPA; 10 µM, 24 h, pH 7.4): 1.5 ×10⁻⁶ cm/s
Cc1cc(C)c2cc(C(=O)NC3CCCCCCC3)[nH]c2c1 — Papp (PAMPA; 16 h): 0.18 ×10⁻⁶ cm/s
O=c1[nH]c2sc(-c3ccc(F)cc3)cc2c(=O)n1O — Papp (PAMPA; 10 µM, 5 h): 0.6 ×10⁻⁶ cm/s
C[C@H](Nc1ccnc(Nc2cccc(-c3cccnc3)c2)n1)C(=O)O — Papp (PAMPA; 50 nM, 30 min): 9.7 ×10⁻⁶ cm/s
O=c1[nH]c2cc(-c3ccc(Cl)cc3)sc2c(=O)n1O — Papp (PAMPA; 10 µM, 5 h): 1 ×10⁻⁶ cm/s
CC[C@@H](C)[C@@H]1NC(=O)[C@@H](Cc2ccccc2)OC(=O)CN(C)C(=O)[C@H]([C@H](C)CC)NC(=O)[C@@H](Cc2ccccc2)OC(=O)CN(C)C1=O — Papp (PAMPA): 28 ×10⁻⁶ cm/s
CN(C)CCn1cnc2c(c(-c3ccccc3)c(-c3ccccc3)n2Cc2ccccc2)c1=N — Papp (PAMPA; 50 µM, 30 min): 1360 ×10⁻⁶ cm/s
c1ccc(-c2nc(NCc3nc4ccccc4o3)c3ccccc3n2)nc1 — Papp (PAMPA; 10 µM, 3 h, pH 7.4): 27.8 ×10⁻⁶ cm/s
